Bioassay records (PubChem BioAssay)
Rows were chosen to be rich in hits. Some 3.8% of all compounds tested hit in one or more screens of this group.
HCV NS3 hel inh: inhibitors of HCV NS3 helicase, primary screen, biochemical, Cy5 molecular beacon fluorescence | Hepatitis C virus NS3 helicase | NS3 helicase DNA unwinding | inhibition, % at 10.9 µM | 0.56% of 290,000 active | AID 1800, 2009;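 active = inhibition above the mean of all tested compounds plus 3 SD, set per campaign, cut at about 35% in these data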
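Control set: DMSO versus 110 µM thioflavine S; Material: NS3 helicase fragment of HCV; Measured by: Cy5 fluorescence at 0 and 60 min, beacon hairpin quenching; Read-out basis: percent inhibition from t60/t0 fluorescence ratio; Times: reaction time 60 min, 25 °C; Repeats: single replicate; Compound dosing: single dose, 10.9 µM nominal final, DMSO 0.8% final.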
Lipid droplet: inhibitors of hepatocyte lipid droplet formation, primary screen, imaging, high-throughput imaging, BODIPY stain; AML12 mouse hepatocytes, oleate lipid droplets; 0.4% of 240,000 active; inhibition, % at 6.5 µM;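 active = lipid droplet intensity inhibited by at least 50%, with more than 500 cells counted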
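Assay system: AML12 hepatocytes (mouse) / Also added: 100 µM oleic acid challenge / Times: overnight treatment with compound plus oleate / Detection: high-content imaging of BODIPY-stained droplets and DAPI nuclei / Evaluation: % inhibition of lipid droplet signal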
HSF-1 act: HSF-1 activators, primary screen, NIH3T3-HGL cells, MG132 stress, luminescence, single point. NIH3T3-HGL HSF-1 luciferase reporter, 8 h; 100% = twice DMSO control signal. activation, % at 9 µM. 1.7% of 300,000 active. AID 504408, 2011;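 active = mean replicate activation of at least 50% with a set share of replicates each reaching 50%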
HSP90 inh: HSP90 inhibitors, primary screen, cell lysate, luminescence; Rabbit reticulocyte lysate, luciferase refolding luminescence, 3 h; inhibition, % at 5.6 µM; 0.91% of 290,000 active; Heat shock protein HSP 90 (rabbit reticulocyte lysate; luciferase refolding);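 active = inhibition above the screen-wide mean plus 3 SD, computed separately per campaign, cut at about 16% in these data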;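 note: inhibitors lower the luminescence because luciferase stays unfolded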
HSF1 inh: HSF1 inhibitors in luciferase reporter cells, primary screen, cell-based, NIH3T3, luminescence. activity change, negative = inhibition, % at 7.5 µM (by protocol). 0.77% of 300,000 active. NIH3T3-HGL HSE-luciferase, MG132-induced, luminescence 8 h; hits give low values. AID 2098, 2009;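 active = more than half of replicate wells show activity change below -50%, luminescence cut by over half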;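 note: luciferase reports HSF-1 transcriptional activity via heat shock element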
Hep lipid conf: hepatocyte lipid droplet accumulation inhibitors, confirmation, imaging, AML12 mouse hepatocytes, single concentration, high-content. shares compounds with Lipid droplet. BODIPY lipid droplet imaging; droplets induced with 100 µM oleic acid. inhibition, % at 5.2 µM. 65% of 870 active;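 active = inhibition of lipid droplet metric at least 50%, with more than 300 cells in each of four replicates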
AML12 tox img: AML12 hepatocyte cytotoxicity, counter-screen for hepatic lipid droplet formation project, imaging, DAPI nuclear morphology imaging; AML12 mouse hepatocytes; hits give high values; cells fed 100 µM oleate overnight; AID 463200, 2010; 3% of 870 active; z-score at 5 µM; shares compounds with Lipid droplet; in the data active = z-score above about 6.3;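 note: compound exposure lasted overnight at 37 °C before fixation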
AML12 tox conf: AML12 hepatocyte cytotoxicity, confirmation, cytotoxicity control for hepatic lipid droplet formation project, cell-based, single concentration | shares compounds with Lipid droplet | AML12 mouse hepatocyte viability, ATP luminescence; cells loaded with 100 µM oleic acid | cytotoxicity, % at 50 µM | 530 tested, under 10 active | AID 463219, 2010;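 active = cytotoxicity above 50% in each of four replicates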;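 note: compound exposure lasted overnight at 37 °C before the ATP read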
Of the large screens only hits and unclear results are named; the others gave an inactive call (follow-up assays come after a bar, where shown).

O=C(CSCC(=O)N1CCCCC1)Nc1nc(-c2ccccc2)c(-c2ccccc2)s1	Lipid droplet 89 (no result: HSF-1 act, HSF1 inh) | Hep lipid conf 104 | AML12 tox img inactive | AML12 tox conf inactive
CC1(C)Cc2nc3sc(C(=O)NCCCO)c(N)c3cc2CS1	none
COc1cc(Cl)c(S(=O)(=O)NCCCn2ccnc2)cc1Cl	none
CCCCCn1c(N)c(C#N)c2nc3ccccc3nc21	none (no result: Lipid droplet)
COc1ccc(C(=O)NCC(=O)OCc2csc(-c3ccccc3)n2)cc1	none
O=S(=O)(Nc1ccc2c(c1)OCO2)c1cccs1	none (no result: Lipid droplet)
O=C1c2ccccc2-c2nnc(-c3ccc(F)cc3)cc21	none
CCCc1c(C)nc(N2CCN(c3ccccc3OC)CC2)[nH]c1=O	none
COc1cc(NC(=O)c2ccco2)c(OC)cc1NC(=O)Nc1ccccc1Cl	Lipid droplet 82 | Hep lipid conf 114 | AML12 tox img inactive | AML12 tox conf inactive
CCn1cc(CNC(=O)c2c(-c3c(Cl)cccc3Cl)noc2C)c(C)n1	none
Cc1noc2ncnc(Sc3ccccc3Cl)c12	none
Cc1ccc([N+](=O)[O-])cc1NC(=O)C(C)Sc1nnc(C)n1CC1CCCO1 (centres undefined)	Lipid droplet 60 | Hep lipid conf inactive | AML12 tox img inactive
CC(C)c1cc(C(=O)N2CCCC(CCC(=O)NCc3ccccc3F)C2)n(C)n1 (centres undefined)	Lipid droplet 51 | Hep lipid conf inactive | AML12 tox img inactive
CCCOc1ccc(C(=O)OCC(=O)NCCc2ccc(OCC)c(OCC)c2)cc1OC	Lipid droplet 88 | Hep lipid conf 110 | AML12 tox img inactive | AML12 tox conf inactive
CCNC(=S)N1CCc2cc(OC)c(OC)cc2C1COc1ccccc1OC (centres undefined)	Lipid droplet 62 | Hep lipid conf 93 | AML12 tox img inactive | AML12 tox conf inactive
O=C(CCSCc1cccc(F)c1)NCCc1ccccc1	none (no result: Lipid droplet)
C/C(=N\Nc1ccc(S(=O)(=O)Nc2ccc(Cl)cc2)cc1[N+](=O)[O-])c1ccc(N2CCOCC2)cc1	Lipid droplet 88 | Hep lipid conf inactive | AML12 tox img inactive | AML12 tox conf inactive
O=C(O)C1Nc2c(Cl)cc(Cl)cc2C2C=CCC12 (centres undefined)	none
O=C(CN1C(=O)c2ccc([N+](=O)[O-])cc2C1=O)NCC1CCCO1 (centres undefined)	none (no result: HCV NS3 hel inh, Lipid droplet, HSP90 inh)
O=C(NCCN1CCOCC1)c1cccs1	none (no result: Lipid droplet)
COc1ncccc1C(=O)NC1CCCc2c1cnn2-c1ccc(C)c(C)c1 (centres undefined)	Lipid droplet 58 | Hep lipid conf 92 | AML12 tox img inactive | AML12 tox conf inactive
COc1ccc2nc(N=Nc3c(O)ccc4ccccc34)sc2c1	Lipid droplet 50 | Hep lipid conf inactive | AML12 tox img inactive
CCOc1ccc(CCNC(=O)COC(=O)c2ccc(OC)c(OC)c2OC)cc1OCC	Lipid droplet 77 | Hep lipid conf 109 | AML12 tox img inactive | AML12 tox conf inactive
CCN(CC)CCCNC(CC(=O)Nc1cccc([N+](=O)[O-])c1)C(=O)O (centres undefined)	none
Cc1nc2ccccc2c(=O)n1/N=C/c1ccc(F)cc1	none
CCCCOc1ccc(N2CC(C(=O)NCc3ccco3)CC2=O)cc1 (centres undefined)	none
O=C1CSC(c2cn(-c3ccccc3)nc2-c2ccccc2)N1Cc1ccco1 (centres undefined)	Lipid droplet 61 | Hep lipid conf 87 | AML12 tox img inactive | AML12 tox conf inactive
CCOC(=O)C1CCN(S(=O)(=O)c2ccc3c(c2)NC(=O)C(C)C(=O)N3)CC1 (centres undefined)	Lipid droplet 63 | Hep lipid conf 87 | AML12 tox img inactive | AML12 tox conf inactive
CCSC(=O)N(CC)CC(=O)Nc1c(CC)cccc1CC	Lipid droplet 56 | Hep lipid conf 87 | AML12 tox img inactive | AML12 tox conf inactive
Cc1oc2ccc(OCc3ccc(F)cc3Cl)cc2c1C(=O)O	Lipid droplet 57 | Hep lipid conf inactive | AML12 tox img inactive
COc1cc2c(cc1OC)CN(CC(=O)Nc1ccc(C)c(C)c1)CC2	Lipid droplet 56 | Hep lipid conf inactive | AML12 tox img inactive
CCn1cc(C(=O)NCCCN(CC(C)C)CC(C)C)c(=O)c2cc(S(=O)(=O)N(C)C3CCCCC3)ccc21	Lipid droplet 69 | Hep lipid conf inactive | AML12 tox img inactive
Cc1ccc(OCC(=O)N2CCCCC2)c(Br)c1	none
CCCCc1ccc(N=N/C(C(=O)Nc2cc(OC)c(NC(C)=O)cc2OC)=C(/C)O)cc1	Lipid droplet 96 | Hep lipid conf inactive | AML12 tox img inactive
CCc1ccccc1NC(=O)c1cccc(NC(=O)/C=C/c2ccco2)c1	Lipid droplet 53 | Hep lipid conf inactive | AML12 tox img inactive
CCCCCCCNC(=O)C1(CC2CC(c3ccc(Cl)cc3)=NO2)CCN(C(=O)c2cc(OCC)c(OCC)c(OCC)c2)CC1 (centres undefined)	Lipid droplet 50 | Hep lipid conf 90 | AML12 tox img inactive | AML12 tox conf inactive
CCOc1ccc(CCNC(=O)C2CC=CCC2C(=O)OC(C)C)cc1OCC (centres undefined)	Lipid droplet 114 | Hep lipid conf 106 | AML12 tox img inactive | AML12 tox conf inactive
COC(=O)c1ccc(Cn2nnc3c(=O)[nH]c(C4CCCN(S(=O)(=O)c5ccc(C)cc5)C4)nc32)cc1 (centres undefined)	none
CCOc1ccc(CCNC(=O)C2CC(=O)N(Cc3ccc(OC)cc3)C2)cc1OCC (centres undefined)	Lipid droplet 57 | Hep lipid conf 93 | AML12 tox img inactive | AML12 tox conf inactive
O=C(CSCC(=O)N1CCCc2ccccc21)Nc1nc(-c2ccccc2)cs1	Lipid droplet 69 | Hep lipid conf 90 | AML12 tox img inactive | AML12 tox conf inactive
COc1ccccc1C1CCN(Cc2ccc(Cl)c(Cl)c2)CC1	none (no result: Lipid droplet)
O=C(Nc1cccc([N+](=O)[O-])c1)C1COc2ccccc2O1 (centres undefined)	none
